Like-named read-outs stand apart in the source and are kept apart here.

Data on 2 substances can be found in PMC9041360 (RSC Advances, 2021).

Data set [1] relates to HeLa cells. The note with it: read-out: IC50 cytotoxicity against HeLa cells; HeLa cells ref 40; cited from earlier work.
Data set [2] relates to HeLa cells. The experiment in a line: Cytotoxicity testing using MTT, dose–response. Format: cell-based, human. A digest of the protocol:
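HeLa cells grown in RPMI 1640 with 10% FBS, 2 mM L-glutamine and 1% antibiotics at 37 °C, 5% CO2. Seeded at 10 × 10^3 cells per well and left to adhere overnight. The whole medium was replaced with test compound in medium for 48 h. MTT (4 mg mL−1 in PBS) was added for 4 h, then cells were centrifuged and formazan dissolved in DMSO. Absorbance at 590/640 nm. Viability given as percent of untreated control.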

Data set [3] has as its system HeLa cells. The data set is described as follows: Recovery experiments. The note with it: 5 and 10 μM, exposure 1–8 h, then 48 h recovery, MTT. Format: cell-based, human.
Data set [4] relates to HeLa cells. The experiment in a line: Membrane damage by LDH leakage. It is filed as cell-based, human. In outline: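 HeLa cells were seeded at 1 × 10^4 per well. At 30 min, 45 min, 1, 2, 3 and 6 h after treatment, LDH release was measured with the CytoTOX One membrane-integrity kit. Lysis solution gave maximum leakage. Fluorescence (ex 560/em 590) was expressed as percent of maximum LDH leakage.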
Background: Release of lactate dehydrogenase indicates damage to the cell membrane.

The test system of data set [5] is Saccharomyces cerevisiae P23. The experiment in a line: Membrane permeabilization assay. It is filed as cell-based. The note with it: S. cerevisiae, 5 and 10 μM. In outline: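 S. cerevisiae P23 was grown aerobically in YEPG at 30 °C to mid-log phase (OD450 about 0.5). Cells were harvested, washed and resuspended to OD450 about 0.2 in 0.15 M citrate–phosphate buffer, pH 6.0, with 0.5% glucose and 10 μM propidium iodide. Test compound was added at 1, 5 or 10 μM final. PI uptake was followed as fluorescence (ex 515/em 620) at 25 °C. Controls: 10 μM melittin (positive) and buffer (baseline). Two sets of experiments, with no background subtraction.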

Data set [6] in a line: Lipid bilayer experiments. As to conditions: planar DOPC/DOPE membranes, 50 mV. A digest of the protocol:
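Black lipid bilayers were painted from 3% (w/v) DOPC/DOPE 2:1 (w/w) in n-decane/butanol 9:1 across a 0.5 mm aperture. Both compartments held 10 mM Tris, 1 M KCl, pH 7.4, at 25 °C. Test compound (5 or 10 μM) was added to the cis side. Current was recorded with Ag/AgCl electrodes at 50 mV, cis positive, with traces of 120 s.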

Data set [7] relates to HeLa cells. The experiment in a line: Cellular morphology by light microscopy. It is filed as cell-based, human. The note with it: 48 h of exposure, concentrations from 2.5 to 20 μM. A digest of the protocol:
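HeLa cells in RPMI were seeded at 5 × 10^3 cells per well on poly-D-lysine-coated glass-bottom imaging plates. Next day they were treated with 20, 5 or […] μM test compound. Live-cell imaging used an inverted microscope with an incubation chamber supplied with 5% CO2 and a 100× oil objective. Images were taken after 48 h of treatment.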

The test system of data set [8] is Aspergillus fumigatus (BCC020_2845). The experiment in a line: Antifungal activity, broth two-fold microdilution. Format: cell-based. As to conditions: 30 °C, 48 h, tested 75 to 0.036 μM; NA = no activity at 75 μM. A digest of the protocol: (§1)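 Two-fold broth microdilution per CLSI M100-S20. Compounds were serially diluted from 75 to 0.036 μM in Mueller Hinton broth with 2% glucose. Inoculum from an overnight culture, about 5 × 10^5 CFU mL−1 final. Incubated aerobically at 30 °C for 48 h. Solvent control: medium with 50% DMSO in methanol. Fluconazole (32 to 0.0625 μg mL−1) served as positive control. MIC was the lowest concentration showing some growth inhibition. Triplicate.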

In data set [9] the test system is Alternaria alternata (BCC020_0609). The data set is described as follows: Antifungal activity, broth two-fold microdilution. It is filed as cell-based. The note with it: 30 °C, 48 h, tested 75 to 0.036 μM; NA = no activity at 75 μM. A digest of the protocol:
as §1
(In general: Dilution methods test growth across graded concentrations, often in twofold steps.)

With Iturin A, the IC50 (commonly the concentration that inhibits the measured activity by half) with HeLa cells [1] was 1730 nM.
minutissamide A [Compound 1]: in the data set on HeLa cells [2] (MTT, 48 h, at higher concentrations (5–20 μM)), the “reduction of cell viability / inhibition” value was 70%. Besides, the IC50 with HeLa cells [2] (read-out: IC50 against HeLa cells (MTT assay), 48 h treatment) worked out at 2800 nM. Also, the “cell viability after compound washout and recovery (in words)” value in the data set with HeLa cells [3] is listed as “easily tolerated by the cells for the first two hours”. For the same substance, the “LDH leakage (in words)” value in the data set with HeLa cells [4] (early time points up to 2 h) is “No LDH leakage”. Also, the “LDH accumulated in the medium, % of positive control” value with HeLa cells [4] (only after 3 h) is “up to 30%”. Further, the “membrane permeabilization, PI entry into yeast cells (in words)” value in data set [5] was “No membrane disruption was detectable”. The “pore-forming activity / membrane permeabilization (in words)” value in data set [6] (5 μM) was “almost completely inactive”. Moreover, in data set [6] (10 μM), the “typical transmembrane electrical current” value was “about 10 pA”. In the data set on HeLa cells [7], the “cellular morphology (in words)” value was “cell shrinkage and membrane rupture”. For the same substance, the “MIC A. fumigatus” value in data set [8] turned out to be 37.5 µM. The “MIC A. alternata” value in data set [9] came to 75 µM.
